Calls of active or inactive are those of the source. The rule behind the calls is not given here.
Key:
MDA-MB-231 [1] = assay: Reduction of fascin localization in actin-rich membrane protrusion in human MDA-MB-231 cells at 10 uM by immuno fluorescence microscopic analysis; type: functional, cell-based
MDA-MB-231 [2] = assay: Inhibition of serum-induced actin-rich membrane protrusion in human MDA-MB-231 cells assessed as reduction of f-actin intensity at 10 uM after overnight incubation by fluorescent microscopic analysis; type: functional
In short: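 MDA-MB-231 cells serum-starved with or without 10 μM compound, then serum-stimulated for 2 h to induce actin-rich membrane protrusions. F-actin was stained and imaged by fluorescence microscopy, and f-actin intensity was quantified against DMSO-treated cells.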

MDA-MB-231 [3] = assay: Inhibition of cell invasion in human MDA-MB-231 cells assessed as total number of cells at 10 uM after 24 hrs by matrigel invasion assay relative to control; type: functional; conditions: MDA-MB-231, 24 h
A549 = assay: Inhibition of cell migration in human A549 cells assessed as total number of cells at 10 uM after 24 hrs by transwell migration assay relative to control; type: functional; conditions: A549, 24 h
MDA-MB-231 [4] = assay: Inhibition of cell migration in human MDA-MB-231 cells assessed as total number of cells after 24 hrs by transwell migration assay; type: functional, cell-based; conditions: for IC50: MDA-MB-231, 24 h
In short: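 Dose-response transwell migration in MDA-MB-231 cells: 2.5 × 10^4 cells in serum-free upper chamber, 5% FBS in the lower chamber.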

MDA-MB-231 [5] = assay: Cytotoxicity against human MDA-MB-231 cells assessed as colony formation at 10 uM after 2 weeks relative to control; type: cell-based; conditions: mda-mb-231, 336 h
In short: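 Clonogenic assay: MDA-MB-231 cells grown for 14 days in six-well plates with or without 10 μM compound. Colony formation expressed as % of DMSO vehicle control.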

HeLa [6] = assay: Inhibition of cell migration in human HeLa cells assessed as total number of cells at 10 uM after 24 hrs by transwell migration assay relative to control; type: functional
HeLa [7] = assay: Cytotoxicity against human HeLa cells assessed as colony formation at 10 uM after 2 weeks relative to control; type: cell-based; conditions: 336 h
MDA-MB-231 [8] = assay: Inhibition of cell migration in human MDA-MB-231 cells assessed as total number of cells at 10 uM after 24 hrs by transwell migration assay relative to control; values are per cent of control; conditions: MDA-MB-231, 24 h

## Cc1ccc(-c2cs/c(=N/C(=O)c3ccccc3)n2C)c(C)c1
MDA-MB-231 [1]
  Activity: Active
MDA-MB-231 [2]
  inhibition at 10 µM: 55%
MDA-MB-231 [3]
  inhibition at 10 µM: 60%
A549
  inhibition at 10 µM: 80%
MDA-MB-231 [4]
  inhibition: Dose-dependent effect
  IC50: 176 nM
MDA-MB-231 [5]
  Activity: 120.9%
HeLa [6]
  inhibition at 10 µM: 80%
HeLa [7]
  Activity: 85%
MDA-MB-231 [8]
  level, % of control at 10 µM: 14.3%

## CCCCCC(=O)N(C)c1nc(-c2ccccc2)cs1
MDA-MB-231 [5]
  Activity: 127.5%
MDA-MB-231 [8]
  level, % of control at 10 µM: 71.4%

## O=C(Nc1nc(-c2ccccc2)cs1)c1cccs1
MDA-MB-231 [3]
  inhibition at 10 µM: 40%
MDA-MB-231 [4]
  IC50: 2490 nM
MDA-MB-231 [5]
  Activity: 85.9%
HeLa [6]
  inhibition at 10 µM: 60%
MDA-MB-231 [8]
  level, % of control at 10 µM: 34.5%

## COc1ccc(C(=O)/N=c2/scc(-c3ccccc3)n2C)cc1OC
MDA-MB-231 [5]
  Activity: 40.9%
MDA-MB-231 [8]
  level, % of control at 10 µM: 35.9%

## Cn1c(-c2ccccc2)cs/c1=N/C(=O)c1ccccc1
MDA-MB-231 [3]
  inhibition at 10 µM: 40%
MDA-MB-231 [4]
  IC50: 189 nM
MDA-MB-231 [5]
  Activity: 25.2%
HeLa [6]
  inhibition at 10 µM: 60%
HeLa [7]
  Activity: Toxic
MDA-MB-231 [8]
  level, % of control at 10 µM: 13%

## Cc1ccc(-c2csc(NC(=O)c3cccs3)n2)c(C)c1
MDA-MB-231 [5]
  Activity: 67.5%
MDA-MB-231 [8]
  level, % of control at 10 µM: 40.9%

## Cn1c(-c2ccccc2)cs/c1=N/C(=O)c1cccnc1
MDA-MB-231 [5]
  Activity: 111.5%
MDA-MB-231 [8]
  level, % of control at 10 µM: 62%

## O=C(Nc1nc(-c2ccccc2)cs1)C1CCCCC1
MDA-MB-231 [5]
  Activity: 103.4%
MDA-MB-231 [8]
  level, % of control at 10 µM: 92.7%

## O=C(Nc1nc(-c2ccccc2)cs1)c1ccc(Br)cc1
MDA-MB-231 [5]
  Activity: 98.6%
MDA-MB-231 [8]
  level, % of control at 10 µM: 103%

## COc1cc(C(=O)/N=c2/scc(-c3ccccc3)n2C)cc(OC)c1OC
MDA-MB-231 [5]
  Activity: 75.4%
MDA-MB-231 [8]
  level, % of control at 10 µM: 26.5%

## CN(C(=O)c1ccccc1)c1nc(-c2ccccc2)cs1
MDA-MB-231 [3]
  inhibition at 10 µM: 40%
MDA-MB-231 [4]
  IC50: 366 nM
MDA-MB-231 [5]
  Activity: 123.4%
HeLa [6]
  inhibition at 10 µM: 60%
MDA-MB-231 [8]
  level, % of control at 10 µM: 39.2%

## Cc1ccc(-c2csc(N)n2)c(C)c1
MDA-MB-231 [5]
  Activity: 110.9%
MDA-MB-231 [8]
  level, % of control at 10 µM: 45.5%

## O=C(Nc1nc(-c2ccccc2)cs1)c1ccccc1
MDA-MB-231 [3]
  inhibition at 10 µM: 40%
MDA-MB-231 [4]
  IC50: 1290 nM
MDA-MB-231 [5]
  Activity: 105.2%
HeLa [6]
  inhibition at 10 µM: 60%
MDA-MB-231 [8]
  level, % of control at 10 µM: 31.3%

## CN(C(=O)C1CCCC1)c1nc(-c2ccccc2)cs1
MDA-MB-231 [5]
  Activity: 132.4%
MDA-MB-231 [8]
  level, % of control at 10 µM: 54.3%

## COc1cc(C(=O)Nc2nc(-c3ccccc3)cs2)cc(OC)c1OC
MDA-MB-231 [5]
  Activity: 80.9%
MDA-MB-231 [8]
  level, % of control at 10 µM: 46.5%

## CN(C(=O)c1ccc(Br)cc1)c1nc(-c2ccccc2)cs1
MDA-MB-231 [5]
  Activity: 107.7%
MDA-MB-231 [8]
  level, % of control at 10 µM: 78.2%

## O=C(Nc1nc(-c2ccccc2)cs1)c1ccncc1
MDA-MB-231 [3]
  inhibition at 10 µM: 40%
MDA-MB-231 [4]
  IC50: 2870 nM
MDA-MB-231 [5]
  Activity: 95.5%
HeLa [6]
  inhibition at 10 µM: 60%
MDA-MB-231 [8]
  level, % of control at 10 µM: 32.3%

## Cn1c(-c2ccccc2)cs/c1=N/C(=O)c1ccco1
MDA-MB-231 [5]
  Activity: 107.3%
MDA-MB-231 [8]
  level, % of control at 10 µM: 77.6%

## COc1cc(OC)c(-c2csc(NC(=O)c3ccccc3)n2)c(OC)c1
MDA-MB-231 [5]
  Activity: 108.8%
MDA-MB-231 [8]
  level, % of control at 10 µM: 59.2%

## Cn1c(-c2ccccc2)cs/c1=N/C(=O)c1ccc(Br)cc1
MDA-MB-231 [5]
  Activity: 63.8%
MDA-MB-231 [8]
  level, % of control at 10 µM: 59.7%
